Compound activity: PubChem, Broad Institute
FN deposition inh = fibronectin deposition inhibition; AH1F fibroblasts, Alexa488-fibronectin deposition fluorescence, overnight; inhibition, % at 12.6 µM; 0.086% of 350,000 active; AID 743247;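 active means mean inhibition across replicates of 30% or more, regardless of how many single replicates reach that level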;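 further: positive control wells lacked labelled fibronectin entirely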
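material = AH1F fibroblast monolayer depositing Alexa488-labelled fibronectin into matrix | amount = 10000 AH1F cells/well | buffer or medium = DMEM plus 2% serum, read in PBS | incubation = 1 h cell adhesion before compound, then overnight fibronectin incubation | detection = fluorescence at 485 nm excitation, 525 nm emission | evaluation = percent inhibition as loss of matrix-bound fibronectin fluorescence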
ERp5 inh = inhibitors of human ERp5; inhibition, % at 9.99 µM; Q15084; 0.05% of 350,000 active; ERp5 insulin aggregation, absorbance 650 nm, 90 min;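 active means mean replicate inhibition above about 25%, with every replicate also reaching it, limit read from the data, passing the limit was not always enough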
Target sequence (Q15084 whole entry, looked up): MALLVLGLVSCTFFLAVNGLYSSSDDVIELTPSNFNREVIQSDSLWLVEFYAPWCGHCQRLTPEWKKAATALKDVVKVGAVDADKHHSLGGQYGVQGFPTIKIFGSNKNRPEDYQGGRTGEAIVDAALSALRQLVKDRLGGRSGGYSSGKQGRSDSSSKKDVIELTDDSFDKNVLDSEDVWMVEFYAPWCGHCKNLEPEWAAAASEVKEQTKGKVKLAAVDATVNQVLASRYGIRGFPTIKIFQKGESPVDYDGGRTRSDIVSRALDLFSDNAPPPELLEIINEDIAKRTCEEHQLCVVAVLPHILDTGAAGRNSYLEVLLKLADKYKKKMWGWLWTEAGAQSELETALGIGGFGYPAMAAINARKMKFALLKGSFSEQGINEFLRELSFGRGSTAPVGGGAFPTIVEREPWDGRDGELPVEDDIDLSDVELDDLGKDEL
rRNA inh HTS = inhibitors of bacterial rRNA selective over humanized ribosomes; E. coli WT GFP vs humanized-ribosome RFP mutants, fluorescence, 24 h; hits give low values; DMSO median 0, no signal -100; GFP signal change (wild-type ribosome), % (concentration not given with the values); 1.6% of 350,000 active; AID 720706;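 active means significant combined selectivity score with lowered wild-type GFP, culture density cut under 30%, mutant RFP and density less affected; inactive means any of these conditions unmet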
PDI inh = inhibitors of human protein disulfide isomerase. inhibition, % at 10 µM. PDI insulin aggregation turbidity, A650, 90 min. P07237. 0.052% of 350,000 active;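 active means mean inhibition across replicates of 30% or more, whatever share of single replicates reach that level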
HIV Env fusion = HIV envelope-mediated fusion inhibition; inhibition, % at 12.3 µM; HeLa-JRFL Env/CEM21 cell fusion, luciferase; 1.1% of 360,000 active;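 active means mean replicate inhibition score of at least 50 and every replicate individually at or above 50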;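 further: 0% = plate neutral controls and 100% = maraviroc near 300 nM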
PvdQ acylase = blocks Pseudomonas aeruginosa PvdQ acylase activity; AID 488965; 0.063% of 340,000 active; purified PvdQ acylase, fluorescence plate reader; inhibition, % at 10 µM; in the data active means inhibition above about 30%, passing the limit was not always enough;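 further: 0% = vehicle neutral wells and 100% = reference inhibitor wells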
* marks the source's active call; other numbers are inactive results; x = no result shown; [ ] = dose if it differs, or a comment. Compounds with a hit are over-represented: about 2.2% of the library has one in this group of screens.

SMILES	FN deposition inh	ERp5 inh	rRNA inh HTS	PDI inh	HIV Env fusion	PvdQ acylase
COCC(=O)Nc1ccc2c(c1)OC[C@H](C)N(Cc1cccc(F)c1)C[C@H](C)[C@H](OC)CN(C)C2=O	2	-5	-1	x	6[16.7 µM]	x
CNC[C@@H](Cc1ccccc1)NC[C@@H](CC1CCCCC1)NCCCc1ccccc1	1	1	-54	6	103*	-8
Cc1cc(C)nc(Nc2nc(C(N)CCc3ccccc3)cs2)n1 (stereo unspecified)	2	3	-4	3	74*	x
COc1cccc(S(=O)(=O)N[C@H]2CC[C@H](CC(=O)NCc3ccncc3)O[C@H]2CO)c1	3	9	3	x	3[16.7 µM]	x
CCC(=O)N1CC2(C1)[C@H](c1ccccc1)[C@@H](CO)N2C(=O)c1ccncc1	x	-5	3	x	x	x
CC1=C(C#N)C(=O)NC(=O)/C1=C\c1ccc(-c2cc(C)c(C)cc2[N+](=O)[O-])o1	x	5	-34*	-1	-5	-10
COc1cc(S(=O)(=O)N(Cc2cccs2)CC2CCCO2)ccc1-n1cnnn1 (stereo unspecified)	x	-4	-5	-3	x	-3
COc1ccc(Cc2c(-c3ccco3)nc3c(C)cc(Br)cn23)c(C)c1	0	-15	x	x	73*	x
C[C@H](CO)N1C[C@H](C)[C@@H](CN(C)Cc2ccc(Oc3ccccc3)cc2)Oc2ccc(NC(=O)CCN3CCOCC3)cc2CC1=O	x	-4	-57	x	14[16.7 µM]	x
COc1ccc(N2C(=O)C3C(C2=O)C3(c2ccccc2)c2ccccc2)cc1 (stereo unspecified)	-3	7	-20*	-9	-5	-7
C[C@@H](NC(=O)[C@H]1[C@H](CO)[C@H]2Cn3c(ccc(-c4ccccc4F)c3=O)[C@@H]1N2C)c1ccccc1	x	1	4	x	7[16.7 µM]	x
Cc1noc(C)c1NC(=O)N(C)C[C@H]1OCCCC[C@@H](C)Oc2ccc(NS(=O)(=O)c3cccs3)cc2C(=O)N([C@H](C)CO)C[C@H]1C	x	-2	-1	x	12[16.7 µM]	x
COc1ccc(CNc2ccc([N+](=O)[O-])cc2C)cc1	-2	1	-24*	0	-466	-4
O=C(C[C@H]1C[C@@H]2c3cc(NS(=O)(=O)c4ccc(F)cc4)ccc3O[C@@H]2[C@@H](CO)O1)N1CCOCC1	1	6	-1	x	-14[16.7 µM]	x
O=C(Nc1ccc2oc(Cc3ccc(Cl)cc3)nc2c1)c1cccnc1	x	5	-14	7	x	-12
Cc1cc(C)nc(N(C#N)Cc2cccc3ccccc23)n1	-1	x	x	-5	35	0
CCn1c(/C=C/N(C)c2ccccc2)[n+](CC)c2ccc(Cl)cc21	-3	x	x	-2	70*	-10
O=C(Nc1ccc(F)cc1)N1C[C@@H]2[C@H](c3ccccc31)[C@H](CO)N2C(=O)Cc1ccccn1	3	1	2	x	x	x
Cc1ccc2c(CC(=O)N3CCN(S(=O)(=O)c4cccs4)CC3)coc2c1	x	x	x	13	x	-10
O=C(c1ccc(Cl)cc1)N1CCN(c2cccc3[nH]ccc23)CC1	6	-1	-25*	4	9	-4
C[C@H]1CC=CC[C@H](c2cccc(Cl)c2)NC(=O)[C@H](Cc2ccccc2)N(C)C(=O)c2ccccc2O1 (mixture of isomers)	-14	x	-1	x	x	x
CCN(CC)S(=O)(=O)c1ccc(O)c(C(=O)OCC(=O)NC23CC4CC(CC(C4)C2)C3)c1	-5	3	-21*	-2	-27	-2
Cc1ccccc1C(=O)O/N=C/c1c(N2CCOCC2)n(C)c2ccccc12	8	x	x	-2	60*	0
NC(=O)Cn1cc(/C=N\NS(=O)(=O)c2ccc(Cl)cc2)c2ccccc21	1	-1	-11	7	-4	0
Cc1noc(C)c1NC(=O)Nc1ccc2c(c1)C(=O)N([C@H](C)CO)C[C@@H](C)[C@H](CN(C)Cc1ccc3c(c1)OCO3)O2	x	1	0	x	x	x
SMILES	FN deposition inh	ERp5 inh	rRNA inh HTS	PDI inh	HIV Env fusion	PvdQ acylase
COC(=O)C1=C(C)N(Cc2ccc(Cl)cc2)C(=S)NC1c1ccc(OC)cc1 (stereo unspecified)	-3	9	4	x	84*	x
COc1ccc(CN(C)C[C@@H]2Oc3ccc(NC(=O)CCCN(C)C)cc3C(=O)N([C@H](C)CO)C[C@H]2C)cc1	x	2	3	x	x	x
Cc1cc(C)nc(SCc2ccc([N+](=O)[O-])cc2)n1	-1	8	-2	-2	2	-12
COCc1cc(N2CCN(C(=O)OC(C)(C)C)C[C@@H]2C)ccc1N1C[C@@H](C)O[C@@H](C)C1	6	4	-1	x	2	x
C[C@@H]1CN(C)C(=O)c2cc(N)ccc2O[C@@H]1CN(C)C(=O)OC(C)(C)C	-3	x	-5	x	x	x
CN(C)c1ccc2c(c1)[C@@H]1C[C@H](CC(=O)NCc3ccc(-c4ccccc4)cc3)O[C@@H](CO)[C@@H]1O2	-17	x	-8	x	80*[16.7 µM]	x
COc1ccc(NC(=O)Nc2cccc3c2O[C@@H](CN(C)C)[C@H](C)CN([C@H](C)CO)C3=O)cc1	x	4	-2	x	x	x
COc1ccc(C(=O)NC(C)c2nnc(SCC(=O)Nc3nc(C)cs3)n2C)cc1 (stereo unspecified)	x	x	x	-8	-28	-18
COCCNC(=O)C[C@H]1C[C@H]2c3cc(NC(=O)C4CCOCC4)ccc3O[C@H]2[C@@H](CO)O1	3	x	3	x	x	x
COc1ccc(/C=N/S(=O)(=O)c2ccc(C)cc2)cc1	5	-1	7	-4	-63	-11
C[C@H]1CN([C@@H](C)CO)C(=O)Cc2cc(NC(=O)Nc3ccccc3)ccc2O[C@H]1CN(C)S(=O)(=O)c1ccccc1	x	-4	x	x	70*[16.7 µM]	x
CCOC(=O)C1=CCN(S(=O)(=O)c2ccc(C)cc2)[C@H]1c1ccccc1Cl	-10	0	-29*	x	23	x
COc1ccc(Cl)cc1NC(=O)NCC1CCN(C(=O)OC(C)(C)C)CC1	1	x	-20*	-1	-34	-1
Cc1c(C)c2cc(Cl)c(OCC(=O)Nc3ccccn3)cc2oc1=O	2	-1	2	-13	-9	x
Cc1noc(C)c1CSc1nc2ccccc2c(=O)n1-c1ccc(Cl)cc1	11	x	x	-4	62*	-3
CC(=O)OC(C=C(C)C)C/C(C)=C/COc1c2ccoc2cc2oc(=O)ccc12 (stereo unspecified)	5	4	-21*	4	-246	7
CCN(CC(=O)Nc1c(F)cccc1F)C(=O)c1ccc(=O)n(Cc2ccccc2)n1	1	0	3	4	-5	-11
COC(=O)c1cc(NC(=O)CN(c2ccccc2OC)S(=O)(=O)c2ccccc2)ccc1Cl	x	2	-21*	1	x	-16
CC1(CCc2ccccc2)NC(=O)N(Cc2cc([N+](=O)[O-])cc3c2OCOC3)C1=O (stereo unspecified)	-10	-1	-24*	10	29	14
COc1cc(/C=N/NC(=S)NC2CC3CCC2C3)ccc1O (stereo unspecified)	1	3	-26*	4	-6	-9
CCOc1ccc(-c2cccc(NS(=O)(=O)c3ccccc3[N+](=O)[O-])c2)nn1	3	3	-7	-18	94*	-3
